One data set relates to CYP3A4. Conditions: ref Yao et al., 2006; cited from earlier work.
The test system of a further data set is HIV-1NL-43. Kind of data set: Antiviral activity in vitro, TZM-bl luciferase reporter assay. The format is cell-based. The note with it: for IC50: Human immunodeficiency virus 1, TZM-bl, 48 h; for times more potent than free parent drug (IC50 ratio): TZM-bl cells, vs free FTC or free EVG.
Data set [1] is described as follows: Pharmacokinetic evaluation after intramuscular injection, plasma LC/MS. The note with it: female, CD-1, mouse, im, 1000 mg/kg. The format is in vivo, CD-1 mice.
Data set [2] in a line: Hydrolytic release curves, pH 7.4 PBS, 37 °C. Conditions: 1 mg/mL, UV-vis. The format is physicochemical. The gist of the method: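 Test conjugates at 1 mg/mL were hydrolysed in 0.1 M phosphate-buffered saline, pH 7.4, with continuous stirring at 37 °C, in triplicate. Samples were taken at 1, 3, 7, 10, 14, 17, 21, 24, 28, 31, 35 and 42 days. Released parent drug was measured by UV absorbance at 300 nm or 320 nm, depending on the drug. Data are mean ± standard deviation (n = 3).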

The conditions of data set [3]: ref Ho et al., 2018; cited from earlier work.
A further data set relates to HIV. The note with it: ref Agarwal et al., 2013; cited from earlier work.

With `CC/C=C\C/C=C\C/C=C\C/C=C\C/C=C\C/C=C\CCC(=O)O` [DHA (Docosahexaenoic acid), Docosahexaenoic acid], the “inhibitory potency against CYP3A4 among available PUFA options” value in the data set with CYP3A4 was “greater inhibitory potency”.
Regarding `COc1cc2c(cc1Cc1cccc(Cl)c1F)c(=O)c(C(=O)O)cn2[C@H](CO)C(C)C` [EVG (Elvitegravir), Elvitegravir], in the data set with HIV-1NL-43, half-maximal inhibition (IC50) required 30.9 µM. In data set [1], the AUC(0-t) (as a rule, exposure summed from dosing to a finite time, without extrapolation to infinity) was found to be 48300 ng·h/mL; the Cmax (in general, the maximum level reached in the sampled fluid or tissue) was determined as 1750 ng/mL; the half-life (commonly the time in which the quantity being followed falls by half) is 9.75 h; the k el is 1.97e-05 s⁻¹.
As for `CC/C=C/C/C=C/C/C=C/C/C=C/C/C=C/C/C=C\CCC(=O)OCC(C(C)C)n1cc(C(=O)O)c(=O)c2cc(Cc3cccc(Cl)c3F)c(OC)cc21` (stereo not shown) [EVG-DHA, 6-(3-chloro-2-fluorobenzyl)-1-(1-(((4Z,7E,10E,13E,16E,19E)-docosa-4,7,10,13,16,19-hexaenoyl)oxy)-3-methylbutan-2-yl)-7-methoxy-4-oxo-1,4-dihydroquinoline-3-carboxylic acid], in the data set on HIV-1NL-43, the IC50 (commonly the concentration that gives 50% inhibition) was found to be 0.14 µM and the “times more potent than free parent drug (IC50 ratio)” value was ~ 220 times. Further, in data set [2], the “period of sustained drug release” value is listed as 30 days.
The compound `Nc1nc(=O)n([C@@H]2CS[C@H](CO)O2)cc1F` [FTC (Emtricitabine), Emtricitabine] yielded an IC50 with HIV-1NL-43 of 17.2 µM. In data set [1], this compound gave an area under the curve AUC(0-t) of 127000 ng·h/mL, a Cmax of 41000 ng/mL, a half-life of 54.7 h and a k el of 3.61e-06 s⁻¹.
For `CC/C=C/C/C=C/C/C=C/C/C=C/C/C=C/C/C=C/CCC(=O)OC[C@@H]1O[C@H](n2cc(F)c(N)nc2=O)CS1` [FTC-DHA, ((2R,5S)-5-(4-amino-5-fluoro-2-oxopyrimidin-1(2H)-yl)-1,3-oxathiolan-2-yl)methyl (4E,7E,10E,13E,16E,19E)-docosa-4,7,10,13,16,19-hexaenoate], in the data set on HIV-1NL-43, inhibition was half-maximal at 1.39 µM (IC50) and the “times more potent than free parent drug (IC50 ratio)” value was ~ 12 times. Moreover, the “period of sustained drug release” value in data set [2] was 21 days.
With `C=C1[C@H](CO)[C@@H](O)C[C@@H]1n1cnc2c(=O)[nH]c(N)nc21` [entecavir], the “active antiretroviral released within the first hour” value in data set [3] was 15–41%.
Turning to `CCCCCCCCCCCCCC(=O)OC[C@@H]1O[C@H](n2cc(F)c(N)nc2=O)CS1` [myristoylated FTC conjugate], in the data set on HIV, the “higher anti-HIV activity compared to FTC alone” value is reported as 24 times.

Values taken from publication PMC6583897 (International journal of pharmaceutics, 2018).
